The structures appear in SMILES notation. Active and inactive are the calls of the source. No cut-off for these calls is given here.

The target in data set [1] is Dickkopf-related protein 1/Lrp6 (Mus musculus) (UniProt O54908+O88572). Kind of data set: Inhibition of DKK1-LRP6 interactions in mouse cortical neurons assessed as inhibition of prostaglandinJ2-induced tau phosphorylation at Ser396 residue at 10 uM for 1 hr by western bloting. Summed up:
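Primary mouse cortical neurons treated 1 h at 37 °C with 20 µM PGJ2 plus compound or DMSO. Lysed at 4 °C in Tris/NaCl/EDTA/Triton buffer, pH 7.6, with protease and phosphatase inhibitors; protein measured by Bradford. SDS-PAGE western blot probed with anti-pSer396 tau (1:1000, overnight, 4 °C) and anti-actin; ECL detection. Densitometry normalized to actin; three independent experiments, mean SD.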

For data set [2], the target named is Dickkopf-related protein 1/Low-density lipoprotein receptor-related protein 6 (Homo sapiens) (UniProt O94907+O75581). The experiment in a line: Inhibition of DKK1/LRP6 (unknown origin) expressed in HEK293 cells assessed as inhibition of DKK1/LRP6 interaction at 100 uM after 2 hrs by immunofluorescence method. It is filed as cell-based. Summed up:
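HEK-293 cells stably overexpressing LRP6, sub-confluent, incubated 2 h at 4 °C with DKK1 conditioned medium plus compound or DMSO. Fixed in 3% paraformaldehyde, blocked in PBS/0.1% BSA, stained with rabbit anti-DKK1 and Alexa488 secondary; DAPI nuclei. Surface DKK1 fluorescence quantified over 750 cells as % DKK1 binding; three independent experiments in duplicate.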

Data set [3] is described as follows: Cytotoxicity against mouse primary cortical neurons assessed as viable cells at 10 uM after 24 hrs by MTT assay. It is filed as cell-based, Cerebral cortex neuron. To be noted: for viability at 24 h, 10 µM: primary cortical neurons, read-out: Activity. Summed up:
(§1)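 Primary mouse cortical neurons seeded at 25,000 or 15,000 cells/well and grown 6 days at 37 °C, 5% CO2. Test compound was then added in fresh medium (final DMSO 0.1%) for 24 h at 37 °C. MTT (2.5 mg/ml in PBS) was added for 4 h. Formazan was extracted with isopropanol/HCl and absorbance read at 545 nm. Read-out is % viable cells.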

A short description of data set [4]: Cytotoxicity against mouse primary cortical neurons assessed viable cells at 100 uM after 24 hrs by MTT assay. The settings on record: for viability at 24 h, 100 µM: primary cortical neurons, read-out: Activity. It is filed as cell-based, Cerebral cortex neuron. Summed up: as §1
For data set [5], the target named is T1, Dickkopf-related protein 1 (Mus musculus, UniProt O54908).
T1 sequence (O54908 whole entry): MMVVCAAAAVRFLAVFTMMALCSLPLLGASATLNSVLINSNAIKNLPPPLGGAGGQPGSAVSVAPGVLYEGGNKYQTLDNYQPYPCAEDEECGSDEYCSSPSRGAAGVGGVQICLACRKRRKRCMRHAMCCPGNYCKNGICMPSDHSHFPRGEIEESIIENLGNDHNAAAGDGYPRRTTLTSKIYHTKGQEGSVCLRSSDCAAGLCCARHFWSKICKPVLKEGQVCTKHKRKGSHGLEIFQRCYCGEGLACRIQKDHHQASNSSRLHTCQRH
Kind of data set: Inhibition of mouse DKK1 assessed as inhibition of DKK1-alkaline phophatase binding to LRP5 transfected in HEK293 cells. It is filed as cell-based.

Sequence of Dickkopf-related protein 1/Low-density lipoprotein receptor-related protein 6 (Homo sapiens) (O75581 20-1613 partner limits assumed): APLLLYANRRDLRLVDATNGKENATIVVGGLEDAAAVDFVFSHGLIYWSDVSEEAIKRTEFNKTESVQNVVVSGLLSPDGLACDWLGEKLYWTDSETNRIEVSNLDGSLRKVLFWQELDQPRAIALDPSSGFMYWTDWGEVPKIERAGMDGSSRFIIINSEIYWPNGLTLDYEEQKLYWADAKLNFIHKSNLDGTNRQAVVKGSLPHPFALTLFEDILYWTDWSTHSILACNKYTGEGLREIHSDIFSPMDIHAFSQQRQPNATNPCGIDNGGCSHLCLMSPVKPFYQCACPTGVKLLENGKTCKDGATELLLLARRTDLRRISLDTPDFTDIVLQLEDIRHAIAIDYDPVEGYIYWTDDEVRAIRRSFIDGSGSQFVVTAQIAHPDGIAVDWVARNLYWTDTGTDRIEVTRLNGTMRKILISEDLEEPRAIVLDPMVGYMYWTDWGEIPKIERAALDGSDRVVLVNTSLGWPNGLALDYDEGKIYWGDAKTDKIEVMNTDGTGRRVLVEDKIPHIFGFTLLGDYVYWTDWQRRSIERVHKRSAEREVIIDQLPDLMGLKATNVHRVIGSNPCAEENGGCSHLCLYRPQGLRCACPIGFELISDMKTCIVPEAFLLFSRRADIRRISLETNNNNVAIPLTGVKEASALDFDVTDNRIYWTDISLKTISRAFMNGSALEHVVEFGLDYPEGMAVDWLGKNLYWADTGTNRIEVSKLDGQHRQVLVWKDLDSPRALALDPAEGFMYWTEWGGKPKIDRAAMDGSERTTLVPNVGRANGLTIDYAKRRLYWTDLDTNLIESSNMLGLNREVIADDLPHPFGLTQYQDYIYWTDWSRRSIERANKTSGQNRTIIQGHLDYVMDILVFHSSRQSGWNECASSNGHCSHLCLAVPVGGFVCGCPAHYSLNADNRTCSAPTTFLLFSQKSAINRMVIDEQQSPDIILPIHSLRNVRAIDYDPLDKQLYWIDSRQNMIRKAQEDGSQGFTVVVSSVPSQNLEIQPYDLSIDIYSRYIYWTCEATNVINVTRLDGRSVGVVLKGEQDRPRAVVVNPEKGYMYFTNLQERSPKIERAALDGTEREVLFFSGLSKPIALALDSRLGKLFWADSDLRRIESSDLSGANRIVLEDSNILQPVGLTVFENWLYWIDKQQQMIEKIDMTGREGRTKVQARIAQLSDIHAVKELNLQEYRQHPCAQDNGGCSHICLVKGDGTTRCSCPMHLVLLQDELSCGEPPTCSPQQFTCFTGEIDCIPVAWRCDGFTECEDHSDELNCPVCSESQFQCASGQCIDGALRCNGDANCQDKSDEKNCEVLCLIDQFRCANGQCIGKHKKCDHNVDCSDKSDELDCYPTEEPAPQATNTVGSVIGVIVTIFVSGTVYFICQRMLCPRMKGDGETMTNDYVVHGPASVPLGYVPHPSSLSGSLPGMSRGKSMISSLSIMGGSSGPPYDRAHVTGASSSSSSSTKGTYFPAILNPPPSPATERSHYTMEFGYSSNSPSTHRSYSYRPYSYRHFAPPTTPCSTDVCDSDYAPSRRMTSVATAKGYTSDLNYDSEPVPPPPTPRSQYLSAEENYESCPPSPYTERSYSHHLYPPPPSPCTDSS
Sequence of Dickkopf-related protein 1/Low-density lipoprotein receptor-related protein 6 (Homo sapiens) (O94907 32-266 limits assumed): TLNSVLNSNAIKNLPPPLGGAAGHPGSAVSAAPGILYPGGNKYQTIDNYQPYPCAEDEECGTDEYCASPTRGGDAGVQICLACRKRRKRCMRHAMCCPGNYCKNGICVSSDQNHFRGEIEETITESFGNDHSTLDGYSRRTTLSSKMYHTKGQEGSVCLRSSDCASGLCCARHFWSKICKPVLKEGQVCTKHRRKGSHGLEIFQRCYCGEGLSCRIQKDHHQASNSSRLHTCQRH
Sequence of Dickkopf-related protein 1/Lrp6 (Mus musculus) (O88572 whole entry, looked up, one chain of several): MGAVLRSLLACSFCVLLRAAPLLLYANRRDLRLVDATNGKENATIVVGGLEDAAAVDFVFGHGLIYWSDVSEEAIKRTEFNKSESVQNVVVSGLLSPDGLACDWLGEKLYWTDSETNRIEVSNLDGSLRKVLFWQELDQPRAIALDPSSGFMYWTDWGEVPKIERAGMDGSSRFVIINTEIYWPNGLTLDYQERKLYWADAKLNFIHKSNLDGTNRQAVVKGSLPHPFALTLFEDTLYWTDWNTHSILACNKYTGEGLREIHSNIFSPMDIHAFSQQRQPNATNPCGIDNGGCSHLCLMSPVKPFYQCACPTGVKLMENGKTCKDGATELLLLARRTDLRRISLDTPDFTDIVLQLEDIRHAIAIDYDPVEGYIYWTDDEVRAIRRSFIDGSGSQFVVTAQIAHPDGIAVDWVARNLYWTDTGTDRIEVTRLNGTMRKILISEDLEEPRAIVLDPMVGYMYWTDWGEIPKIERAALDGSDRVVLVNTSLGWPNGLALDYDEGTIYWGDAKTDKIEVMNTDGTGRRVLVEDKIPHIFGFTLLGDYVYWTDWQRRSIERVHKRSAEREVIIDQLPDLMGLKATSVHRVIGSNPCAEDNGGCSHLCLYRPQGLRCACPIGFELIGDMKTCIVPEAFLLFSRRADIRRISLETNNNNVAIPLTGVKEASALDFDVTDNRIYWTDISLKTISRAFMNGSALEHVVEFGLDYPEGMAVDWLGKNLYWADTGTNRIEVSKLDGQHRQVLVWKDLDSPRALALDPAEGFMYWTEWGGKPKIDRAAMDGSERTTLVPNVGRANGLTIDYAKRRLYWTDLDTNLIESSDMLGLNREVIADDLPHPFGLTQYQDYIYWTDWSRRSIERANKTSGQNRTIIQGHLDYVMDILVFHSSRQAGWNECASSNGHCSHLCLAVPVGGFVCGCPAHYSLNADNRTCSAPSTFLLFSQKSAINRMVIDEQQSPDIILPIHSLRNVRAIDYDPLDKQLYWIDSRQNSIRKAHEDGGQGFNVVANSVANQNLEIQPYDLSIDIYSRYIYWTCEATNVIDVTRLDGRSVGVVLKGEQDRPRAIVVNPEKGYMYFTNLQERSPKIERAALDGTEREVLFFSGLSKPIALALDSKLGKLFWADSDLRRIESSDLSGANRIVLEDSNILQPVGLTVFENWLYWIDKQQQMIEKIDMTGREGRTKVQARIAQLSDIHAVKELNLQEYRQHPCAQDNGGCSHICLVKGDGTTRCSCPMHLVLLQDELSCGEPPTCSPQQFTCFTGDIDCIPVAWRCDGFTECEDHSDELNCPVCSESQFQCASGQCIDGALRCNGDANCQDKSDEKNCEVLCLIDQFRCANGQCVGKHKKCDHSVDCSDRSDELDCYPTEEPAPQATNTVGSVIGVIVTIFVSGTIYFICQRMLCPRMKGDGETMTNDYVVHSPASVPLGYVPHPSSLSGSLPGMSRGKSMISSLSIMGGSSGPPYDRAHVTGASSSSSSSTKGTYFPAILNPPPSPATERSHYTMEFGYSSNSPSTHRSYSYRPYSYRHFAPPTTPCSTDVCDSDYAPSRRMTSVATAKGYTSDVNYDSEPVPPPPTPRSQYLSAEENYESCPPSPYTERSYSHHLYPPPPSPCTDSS

For `CN(C)c1ccc2nc3c(C(=O)O)cc(=O)c(O)c-3oc2c1` [listing 1 of 3 here], the inhibition entry in data set [1] and in data set [2] was “Active” each time.
Regarding `CN(C)c1ccc2nc3ccc(=O)c(O)c-3oc2c1`, the viability at 24 h, 10 µM in data set [3] turned out to be 100%. Further, in data set [4], the viability at 24 h, 100 µM was 100%. Moreover, the inhibition entry in data set [1] and in data set [2] was “Active” each time.
On to `CN(C)c1ccc2nc3c(C(=O)OCc4ccccc4)cc(=O)c(O)c-3oc2c1`, for which, in data set [3], the viability at 24 h, 10 µM was 100%. Further, the viability at 24 h, 100 µM in data set [4] was 100%. For the same molecule, the inhibition result in data set [1] and in data set [2] was “Active” in each case.
As to `CCOC(=O)c1cc(=O)c(O)c2oc3cc(N(C)C)ccc3nc1-2`, in data set [3], the viability at 24 h, 10 µM is 100%. Further, the viability at 24 h, 100 µM in data set [4] amounted to 100%. Also, the inhibition result in data set [1] and in data set [2] was “Active” in each case.
Turning to `CCCCOC(=O)c1cc(=O)c(O)c2oc3cc(N(CCC)CCC)ccc3nc1-2`, the viability at 24 h, 10 µM in data set [3] came to 100%. Moreover, the viability at 24 h, 100 µM in data set [4] was found to be 100%. The inhibition result in data set [2] was “Active”.
For the molecule `Cc1cc(=O)cc2oc3cc(N(C)C)ccc3nc1-2`, in data set [3], the viability at 24 h, 10 µM turned out to be 100%. Also, the viability at 24 h, 100 µM in data set [4] came to 100%. The inhibition result in data set [2] is “Active”.
With `CN(C)c1ccc2nc3c(O)cc(=O)cc-3oc2c1`, the viability at 24 h, 10 µM in data set [3] worked out at 100%. In addition, in data set [4], the viability at 24 h, 100 µM worked out at 100%. Besides, the inhibition result in data set [2] was “Active”.
For the molecule `CCCN(CCC)c1ccc2nc3c(C(=O)OC)cc(=O)c(O)c-3oc2c1`, in data set [3], the viability at 24 h, 10 µM was determined as 100%. Moreover, the viability at 24 h, 100 µM in data set [4] was determined as 100%. For the same molecule, in data set [2], the inhibition entry was “Active”.
Turning to `COCCOC(=O)c1cc(=O)c(O)c2oc3cc(N(C)C)ccc3nc1-2`, the viability at 24 h, 10 µM in data set [3] was determined as 100%. Also, the viability at 24 h, 100 µM in data set [4] stood at 100%. Further, the inhibition result in data set [1] and in data set [2] was “Active” each time.
As to `CCOC(=O)c1cc(O)c(O)c(O)c1` [ETHYLGALLATE], in data set [3], the viability at 24 h, 10 µM was 100%. Moreover, the viability at 24 h, 100 µM in data set [4] is 100%. Besides, the inhibition entry in data set [2] was “Active”.
With `COCCOC(=O)c1cc(O)c(O)c2oc3cc(=[N+](C)C)ccc-3nc12`, the viability at 24 h, 10 µM in data set [3] is 100%. The viability at 24 h, 100 µM in data set [4] amounted to 100%. In data set [2], the inhibition result is “Active”.
As for `CCCCCCOC(=O)c1cc(=O)c(O)c2oc3cc(N(C)C)ccc3nc1-2`, the viability at 24 h, 10 µM in data set [3] was determined as 100%. Besides, the viability at 24 h, 100 µM in data set [4] amounted to 100%. For the same molecule, the inhibition entry in data set [1] and in data set [2] was “Active” in each case.
As for `CN(C)c1ccc2nc3c(C(=O)O)cc(=O)c(O)c-3oc2c1` [listing 2 of 3 here], the Activity stood at 100% in data set [3] (cerebral cortex neuron, 24 h, 10 µM) and 100% in data set [4] (cerebral cortex neuron, 24 h, 100 µM).
Turning to `CN(C)c1ccc2nc3c(C(=O)O)cc(=O)c(O)c-3oc2c1` [listing 3 of 3 here], in data set [3], the viability at 24 h, 10 µM stood at 100%. In data set [4], the viability at 24 h, 100 µM is 100%. In addition, the concentration for half-maximal inhibition (IC50) in data set [5] was 3 µM.
Take `CC(C)OC(=O)c1cc(=O)c(O)c2oc3cc(N(C)C)ccc3nc1-2`: the viability at 24 h, 10 µM in data set [3] is 100%. Besides, in data set [4], the viability at 24 h, 100 µM worked out at 100%. The inhibition entry in data set [1] and in data set [2] was “Active” in each case.
Take `CCCCOC(=O)c1cc(O)c(O)c2oc3cc(=[N+](C)C)ccc-3nc12`: in data set [3], the viability at 24 h, 10 µM is 100%. In data set [4], the viability at 24 h, 100 µM was 100%. Further, the inhibition result in data set [2] was “Active”.
On to `COC(=O)c1cc(=O)c(O)c2oc3cc(N(C)C)ccc3nc1-2`, for which the viability at 24 h, 10 µM in data set [3] was 100%. In addition, the viability at 24 h, 100 µM in data set [4] is 100%. Further, the inhibition result in data set [1] and in data set [2] was “Active” in each case.
Take `CCOC(=O)c1cc(O)c(O)c2oc3cc(=[N+](C)C)ccc-3nc12`: the viability at 24 h, 10 µM in data set [3] stood at 100%. In addition, the viability at 24 h, 100 µM in data set [4] was found to be 100%. Further, in data set [2], the inhibition entry was “Active”.
Turning to `CCCCOC(=O)c1cc(=O)c(O)c2oc3cc(N(C)C)ccc3nc1-2`, in data set [3], the viability at 24 h, 10 µM is 100%. Further, the viability at 24 h, 100 µM in data set [4] came out at 100%. In addition, the inhibition result in data set [1] and in data set [2] was “Active” each time.
As to `CCCCCCOC(=O)c1cc(O)c(O)c2oc3cc(=[N+](C)C)ccc-3nc12`, in data set [3], the viability at 24 h, 10 µM was 100%. Also, the viability at 24 h, 100 µM in data set [4] was 100%. Besides, the inhibition entry in data set [2] was “Active”.

Source of the values: ChEMBL document CHEMBL3745621, “Synthesis and evaluation of gallocyanine dyes as potential agents for the treatment of Alzheimer's disease and related neurodegenerative tauopathies” (Eur J Med Chem, 2016).
